MT stabilizer – microtubule stabilizers in HeLa cells; HeLa tubulin immunostaining HCS, 24 h; share of cells brighter than vehicle mean+2SD; % tubulin-high responders, % at 10 µM; hit rate 0.83% among 200,000;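 active = plate Z-score above 3 for both tubulin-high and condensed-nucleus cell shares, with cell loss under 80%, at 10 µM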;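 note: anti alpha tubulin signal scored within the nucleus-defined area of each cell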
bCat nuc transl – alters nuclear translocation of beta-catenin in HeLa cells; immunofluorescence imaging; nuclear translocation activity, % at 5 µM; hit rate 0.3% among 190,000;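 active = nuclear translocation activity above 50% at 5 µM, with a well cell count of 50 or more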;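 note: per-cell ratio of nuclear to cytoplasmic median beta-catenin stain intensity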
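Test system: human HeLa cells, native beta-catenin. Compound dosing: 5 µM primary single dose, 0.1% DMSO, 0.02–20 µM confirmation series. Incubation: compound exposure 24 h at 37°C. Detection: beta-catenin immunostaining with DAPI counterstain, 20x imaging, 6 fields/well. Read-out basis: Nuclear/cytoplasmic beta-catenin signal ratio, % activation.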
STAT1 inh – reduces IFN-gamma driven STAT1 reporter signal; NIH 3T3 STAT1-luciferase reporter, luminescence; inhibition, % at 5.5 µM; hit rate 0.35% among 200,000; AID 920;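 active = inhibition above a set limit, the mean inhibition across all tested compounds plus 3 SD, cut at about 34% in these data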
STAT3 inh – inhibitors of IL-6 induced STAT3 signaling | U3A cells, IL-6 STAT3-luciferase reporter, luminescence; host cell line lacks STAT1 | inhibition, % at 5.5 µM | hit rate 0.89% among 190,000 | AID 862;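 active = inhibition above the mean inhibition across all screened compounds plus 3 SD, cut at about 44% in these data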
STAT3 act – STAT3 signaling activation; hit rate 0.91% among 190,000; U3A cells, IL-6 STAT3-luciferase reporter, luminescence; 100% = signal with IL-6 EC80 alone; activation (% of control), % at 5.6 µM;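 active = activation above the screen-wide mean of compound activation plus 3 SD, cut at about 130% in these data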
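Material: STAT1-lacking human U3A cells, STAT3 luciferase reporter | Benchmarks: IL-6-only wells as 100% reference | Probe or stimulus: IL-6 (33 ng/mL) | Timing: Compound 1 h, then IL-6 6 h at 37 °C | Detection: Luminescence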
A number is an active result; 0 = inactive; - = not tested or not shown. The list is not random: actives were taken first. Their share in the collection is about 2.4%.

SMILES	MT stabilizer	bCat nuc transl	STAT1 inh	STAT3 inh	STAT3 act
O=C(Nc1ccccc1)C1=C[C@H](c2ccc3c(c2)OCO3)C[C@H](OCc2ccc(CO)cc2)O1	0	0	0	-	-
Cc1oc(S(=O)(=O)N(C)C)cc1C(=O)Nc1ccc(Cl)cc1	-	0	-	-	-
CN1/C(=C\C(=O)c2cccs2)Sc2ccccc21	0	0	0	0	0
Cc1cnc(NC(=O)COc2ccccc2Cl)s1	0	0	61	92	0
N#Cc1c(NC(=S)NC(=O)Cc2cccs2)sc2c1CCCCC2	0	0	0	0	0
Cc1ccc(NC(=S)N(CCCN2CCC(C)CC2)Cc2ccco2)cc1C	0	0	0	0	0
COc1ccc2c(c1)C1=NN(/C(C)=C\C(C)=O)C(c3ccccc3)C1CC2 (stereo unspecified)	0	0	0	0	133.9
CCOC(=O)COc1cnc2ccccc2n1	0	0	0	0	0
CCO[C@@H]1OC(C(=O)NCc2ccccc2)=C[C@H](C2CC2)[C@H]1CCCO	0	0	0	-	-
CC(C)(C)C(=O)NNC(=O)c1cc2sccc2s1	-	0	-	-	-
O=C(/C=C/c1cccc([N+](=O)[O-])c1)Nc1ccc(Cl)cn1	10.1	0	0	0	0
COC(=O)c1ccccc1NC(=O)CSc1ncn[nH]1	-	0	-	-	-
COc1ccc(/C=N/NC(=O)c2ccc(Cl)cc2Cl)cc1COC(C)=O	21	0	0	0	0
O=C(O)CCS(=O)(=O)c1nc(-c2cccs2)cc(C(F)(F)F)n1	0	0	0	0	0
Cn1c(=O)c2c(ncn2Cc2nnc(N)s2)n(C)c1=O	0	0	0	0	0
COC(=O)c1ccc2c(=O)n(Cc3ccc(C(=O)NC4CCCC4)cc3)c(=S)[nH]c2c1	0	0	0	0	0
Clc1cccc(-c2nnc(SC/C=C/c3ccccc3)n2Cc2ccco2)c1	37	0	0	0	0
O=C(O)c1cccc(N2C(=O)/C(=C/c3ccc([N+](=O)[O-])cc3)C=C2c2ccccc2)c1	0	0	39	66	0
Cc1nc2cc(NC(=O)Nc3ccccc3Cl)ccc2n1C	0	0	40.0	84.1	0
COc1ccc(-c2cc(=O)c3ccccc3[nH]2)cc1	0	-	0	0	0
Cc1c(CN2CCC(CO)(CCOc3ccccc3)CC2)[nH]c2c(Cl)cccc12	28.6	0	0	0	0
C/C(=N\NC(=O)c1ccccn1)c1ccc(Cl)cc1	-	0	-	-	-
CCc1nc(NCCO)c(C#N)c2c1CSC(C)(C)C2	-	0	-	-	-
Cc1ccc2c(c1)-c1c(ssc1=S)C(C)(C)N2C(=O)c1ccco1	37	0	0	0	0
Cc1csc(SCC(=O)Nc2sccc2C(N)=O)n1	0	0	0	0	0
SMILES	MT stabilizer	bCat nuc transl	STAT1 inh	STAT3 inh	STAT3 act
COC(=O)C(C)Sc1nc2c([nH]c3ccccc32)c(=O)n1C (stereo unspecified)	0	-	0	0	133
Cc1ccc(S(=O)(=O)C/N=C(/NC(=S)N(c2ccccc2)c2ccccc2)c2ccccc2)cc1	0	-	0	0	0
c1ccc(CCn2c(C3CC3)nc3ccccc32)cc1	0	-	0	0	0
COCCCNC(=O)CCCCCNS(=O)(=O)c1ccc(Br)cc1	0	0	0	0	0
O=C(/C=C/c1ccc(Cl)c(Cl)c1)NC1=NCCS1	0	0	0	0	0
COc1ccc(-c2cc(C(F)(F)F)nc(S(C)(=O)=O)n2)cc1	0	-	0	0	0
CC1=NC(=O)C(N=Nc2cccc3ccccc23)N1c1ccccc1 (stereo unspecified)	0	-	0	0	159
Cc1ccc(-c2cn(-c3ccccc3)c(SCC(=O)NC3CCS(=O)(=O)C3)n2)cc1C (stereo unspecified)	0	-	0	0	0
Cc1nc2ccccn2c1-c1csc(Nc2cccc(O)c2)n1	0	75	0	0	0
Nc1c(N=Nc2ccccc2F)c(=O)[nH]n1-c1ccccc1	0	-	0	0	0
COn1c(SCc2ccc(C)cc2C)nc2ccccc2c1=O	41	51	0	0	0
Cc1c(C(=O)OCCOC(C)C)[nH]c2c1C(=O)CC(c1ccco1)C2 (stereo unspecified)	0	118	0	0	0
O=C1NC(c2ccc(Cl)cc2)Nc2ccccc21 (stereo unspecified)	22	0	0	0	0
O=C(c1nn2c(C(F)(F)F)cc(-c3ccco3)nc2c1Br)N1CCCc2ccccc21	62.8	0	0	0	0
COc1ccc(C2=NOC(C)(c3nnc(-c4ccc(F)cc4)o3)C2)cc1 (stereo unspecified)	-	0	-	-	-
Fc1ccc2[nH]c3c(N4CCN(c5ccccc5)CC4)ncnc3c2c1	0	0	0	0	0
Cc1ccc(CSc2ncnc3ccccc23)cc1	0	0	0	0	0
NNc1nc2c(-c3ccc(Cl)cc3)nnn2c2ccccc12	0	0	0	0	144
Cc1cc(/C=C2\SC(=Nc3ccc(F)cc3)NC2=O)c(C)n1-c1ccc(S(N)(=O)=O)cc1	0	160	0	0	0
CSCCOC(=O)c1[nH]c2c(c1C)C(=O)CC(c1ccco1)C2 (stereo unspecified)	0	92	0	0	0
O=C(CSc1nc(-c2ccccc2)c(-c2ccccc2)[nH]1)NCCN1C(=O)CSC1=O	18.9	0	0	0	0
O=C(COC(=O)CCC(=O)c1ccc(Cl)cc1)NC1CC1	0	0	0	0	0
CCOC(=O)N1CCN(C(=O)c2cc3c(s2)-c2ccc(Cl)cc2S(=O)(=O)C3)CC1	0	0	0	0	0
Nc1nn(-c2ccccc2)c(N)c1N=Nc1ccccc1	22	89	0	0	0
CCCCCCCCCCn1c2c(c(=N)c3c1CCC3)CCC2	0	0	0	78	0
SMILES	MT stabilizer	bCat nuc transl	STAT1 inh	STAT3 inh	STAT3 act
Cc1ccc(/C=N/NC(=O)c2ccc3c(c2)OCCO3)s1	-	66.3	-	-	-
Cc1noc(C)c1COc1cccc(C(=O)OCC(=O)N2CC(=O)Nc3ccccc32)c1	39	0	0	0	0
CC(Sc1nc(C(C)(C)C)cc(-c2ccccc2)c1C#N)C(=O)Nc1ccccc1 (stereo unspecified)	0	0	0	0	0
Cc1noc(C)c1COc1cccc(C(=O)NCCc2c[nH]c3ccccc23)c1	24	0	0	0	0
Nc1cc2c(cc1C(=O)c1cccc(Br)c1)OCCO2	16	0	0	0	0
CCn1ncc(/C=N/NC(=O)c2ccc3c(c2)OCO3)c1C	35.8	0	0	0	0
COc1cc(/C=N/NC(=O)c2ccc(O)cc2)ccc1OCC(=O)N1CC(C)OC(C)C1 (stereo unspecified)	-	0	-	-	-
COc1ccc2c(c1)C1=NN(/C(C)=C/C(C)=O)C(c3ccc(F)cc3)C1CC2 (stereo unspecified)	0	0	0	0	0
COC(=O)/C=C1\SC(N)=NC1=O	-	0	-	-	-

High-throughput results from PubChem BioAssay.
